In PubChem BioAssay AID2311 (NMMLSC, 2010):

These compounds were tested against Regulator of G-protein signaling 19 (Homo sapiens) (UniProt P49795) (assay: analogs regulating RGS19 interaction with Gαo – biochemical, SAR compounds, multiplexed bead flow cytometry, SAR follow-up (AID 2311)). Details: Bead-bound RGS19 and AF488-Galphao binding.
How it was run: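 Test system: biotinylated RGS19 on streptavidin beads, multiplexed with other RGS bead sets; timing: beads, labelled Galphao and compound together 30–90 min, room temperature; technique: high-throughput flow cytometry, median green fluorescence of RGS19-coated beads; read-out basis: EC50 by logistic fit, converted to Ki; controls: DMSO wells and RGS-free bead controls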

Chain of Regulator of G-protein signaling 19 (Homo sapiens) (P49795 whole entry, looked up): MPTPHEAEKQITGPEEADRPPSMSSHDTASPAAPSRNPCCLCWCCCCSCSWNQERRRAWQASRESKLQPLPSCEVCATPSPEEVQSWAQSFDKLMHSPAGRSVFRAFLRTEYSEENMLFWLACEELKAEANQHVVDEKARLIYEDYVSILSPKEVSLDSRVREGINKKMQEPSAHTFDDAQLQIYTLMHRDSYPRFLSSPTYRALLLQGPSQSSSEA

`NS(=O)(=O)c1ccc(N/N=C/c2ccc(O)c(O)c2O)c([N+](=O)[O-])c1` was tested, and the EC50 was 109 nM.

Same assay, conditions: Bead-bound RGS19 and AF488-Galphao binding, measured here: Ki calculated from EC50

Compared with `CCC(=O)NC(c1ccc(C)cc1)c1cc([N+](=O)[O-])c2cccnc2c1O` (configuration not stated), `NS(=O)(=O)c1ccc(N/N=C/c2ccc(O)c(O)c2O)c([N+](=O)[O-])c1` is 12-fold lower in Ki: 1160 nM for the first, 100 nM for the second.

Compared with `O=C1C(Cl)=C(N2CCCCC2)C(=O)C(Cl)=C1c1cnc(N2CCCCC2)s1`, `CN1CCN(C2=C(Cl)C(=O)C(c3cnc(N4CCCCC4)s3)=C(Cl)C2=O)CC1` is 2.7-fold lower in Ki: 80 nM for the first, 30 nM for the second.

Compared with `CC(=O)OCCCNc1cc(Sc2nc3ccccc3s2)c2nonc2c1[N+](=O)[O-]`, `CCOC(=O)c1sc(NC(=O)CSc2nnc(Cc3ccccc3)o2)c(C#N)c1C` is 14-fold higher in Ki: 10 nM for the first, 140 nM for the second. The first binds more tightly here.

`COc1ccc(C2=CC(=O)C=CC2=O)cc1` and `CC1(C)OC(=O)C(=Cc2ccc(-c3ccc(S(N)(=O)=O)cc3)o2)C(=O)O1` are within 1.5-fold of each other in Ki: 160 nM for the first, 230 nM for the second.

Going from `Cc1cccc(N2CCN(C(=O)COc3nsc4nc(C)cc(C)c34)CC2C)c1` (configuration not stated) to `Cc1cccc(N2CCN(C(=O)Cn3sc4nc(C)cc(C)c4c3=O)CC2C)c1` (configuration not stated), the Ki falls from 550 nM to 90 nM (6.1-fold).

Compared with `O=C(Cc1csc(N2CCOCC2)n1)N/N=C/c1ccc(O)c(O)c1O`, `CCN=c1scc(C)n1/N=C/c1ccc(O)c(O)c1O` is 2.1-fold lower in Ki: 750 nM for the first, 350 nM for the second.

First: O=C(NCCCN1CCOCC1)c1sc2cc([N+](=O)[O-])ccc2c1Cl
Second: Cc1cc(Cl)ccc1N=c1ssnc1Cl
The Ki of the first is 4.2-fold higher: 460 nM for the first, 110 nM for the second. The second binds more tightly here.

First: Cc1[nH]n(-c2ccccc2)c(=S)c1C=NCCCN=Cc1c(C)[nH]n(-c2ccccc2)c1=S
Second: CN=c1scc(C)n1/N=C/c1ccc(O)c(O)c1O
The Ki of the first is 4-fold lower: 50 nM for the first, 200 nM for the second.
